# Reference: article PMC6279241 (Science signaling, 2018)
# Substitutions are numbered along the chain they refer to. Numbered stars: 1 amine (or outer) side, 2 acyl side, 3 side chain; on linkers, the order of the positions; unused ones are H or OH. Bridge positions count the residues as written; N and C are the ends. Square brackets hold non-standard residues; d marks the D form. Peptide text beside a SMILES is read from it. * marks the point of attachment. Leu(3R-OH,Nα-propionyl) = CCC(=O)N[C@H](C(=O)*)[C@H](O)C(C)C; X1 = CC(C)[C@@H](O[*:3])[C@H](N[*:1])C(=O)[*:2]; NMeT = CN[C@H](C(=O)O)[C@@H](C)O; dPhLac = O=C(O)[C@H](O)Cc1ccccc1; NMeA = CN[C@@H](C)C(=O)O; NMeDha = C=C(NC)C(=O)O
# Experiments:
# Gαi/q(Q204L) = Gαi/q(Q204L) (Homo sapiens, UniProt P63096, H188P/K180P/K54R/Q204L/T187Y/V185I/V50I/V72L/Y69F); test: GTP hydrolysis; format: biochemical; settings: FR 25 μM
# Chain of Gαi/q(Q204L) (P63096 whole entry V50I/K54R/Y69F/V72L/K180P/V185I/T187Y/H188P/Q204L): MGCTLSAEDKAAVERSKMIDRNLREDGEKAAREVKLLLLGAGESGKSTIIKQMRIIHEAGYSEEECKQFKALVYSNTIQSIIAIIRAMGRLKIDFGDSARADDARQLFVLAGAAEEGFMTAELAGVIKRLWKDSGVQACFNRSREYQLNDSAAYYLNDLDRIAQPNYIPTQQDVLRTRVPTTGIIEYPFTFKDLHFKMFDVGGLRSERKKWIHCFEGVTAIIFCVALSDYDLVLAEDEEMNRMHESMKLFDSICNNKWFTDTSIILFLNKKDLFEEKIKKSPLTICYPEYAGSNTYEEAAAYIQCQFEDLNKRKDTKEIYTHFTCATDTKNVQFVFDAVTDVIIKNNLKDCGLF
# In short: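 His-tagged Gαi/q(Q204L) was expressed in E. coli; it is Gαi1 carrying eight Gαq-type substitutions. The protein (3 μM) was in 50 mM Tris-HCl pH 8.0, 5 mM MgCl2, 1 mM EDTA, 0.5 mM DTT. Reaction started with γ32P-GTP (100 nM final, 100 Ci/mmol); protein was in >10-fold excess. FR (25 μM final) or DMSO was added partway. Aliquots were quenched in 1N formic acid and resolved on PEI-cellulose TLC. Triplicate, ≥3 days, different protein preparations.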
# Gα13(Q226L) / LARG-RGS = biological target: T1, Gα13(Q226L) / LARG-RGS (Homo sapiens, UniProt Q14344, Q226L); format: cell-based; settings: split luciferase
# T1 sequence (Q14344 1-377 Q226L): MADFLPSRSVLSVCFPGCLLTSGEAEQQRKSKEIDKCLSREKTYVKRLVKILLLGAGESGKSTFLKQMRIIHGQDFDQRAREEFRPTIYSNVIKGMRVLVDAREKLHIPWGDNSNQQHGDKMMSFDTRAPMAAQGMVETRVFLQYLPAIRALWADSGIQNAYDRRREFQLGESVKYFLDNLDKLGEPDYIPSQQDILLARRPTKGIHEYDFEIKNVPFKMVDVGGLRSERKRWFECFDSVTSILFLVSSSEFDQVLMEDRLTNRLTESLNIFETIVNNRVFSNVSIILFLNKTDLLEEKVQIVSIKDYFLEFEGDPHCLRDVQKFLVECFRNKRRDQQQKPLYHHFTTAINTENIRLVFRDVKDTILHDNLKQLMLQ
# In short: (§1)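 Split click beetle green luciferase in transiently transfected HEK293 cells. The N-terminal fragment sat in the helical-domain αB-αC loop of wild type or Q226L Gα13. The C-terminal fragment was fused to the N-terminus of Gβ1 (with untagged Gγ2 co-transfected) or of the LARG RGS domain. Cells were treated 18 h with test compound or DMSO, then reconstituted luciferase activity was read. Triplicate wells; 3 experiments on different days.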
# wild type Gαq / Gβγ = biological target: T2, wild type Gαq / Gβγ (Mus musculus, UniProt P21279); test: Co-purification of endogenous Gβγ with affinity-tagged wild type Gαq; format: cell-based; settings: FR 1 μM, 24 hours; n=3
# T2 sequence (P21279 1-359): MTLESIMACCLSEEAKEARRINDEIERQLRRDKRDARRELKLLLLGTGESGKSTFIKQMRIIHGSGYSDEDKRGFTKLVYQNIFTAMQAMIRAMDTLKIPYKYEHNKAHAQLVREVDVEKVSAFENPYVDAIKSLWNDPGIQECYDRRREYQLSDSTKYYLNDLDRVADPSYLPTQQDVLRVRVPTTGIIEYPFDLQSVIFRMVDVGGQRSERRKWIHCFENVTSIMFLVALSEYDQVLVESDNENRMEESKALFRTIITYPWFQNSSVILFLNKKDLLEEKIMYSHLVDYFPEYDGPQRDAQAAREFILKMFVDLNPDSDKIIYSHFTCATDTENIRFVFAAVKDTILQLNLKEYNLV
# In short: (§2)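 HEK293 cells were transfected with mouse Gαq, either wild type or Q209L. A FLAG-StrepII-StrepII tag flanked by Gly/Ser linkers was inserted between residues 124 and 125. After 24 h, cells got FR (1 μM) or DMSO for 24 h. They were lysed in 50 mM Tris pH 8.0, 100 mM NaCl, 5 mM EDTA, 1 mM MgCl2, 0.5% IGEPAL, ± 1 μM FR. StrepTactin then anti-FLAG purification at 4 °C. Immunoblot for FLAG and Gβ; 3 independent experiments.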
# 92.1 cells [1] = test: Flow cytometry of DNA content; format: cell-based, human; settings: 92.1, 3 days
# In short: (§3)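 Cells were treated with test compound for 3 days, then stained with propidium iodide for DNA content and run on a FACScan flow cytometer. The sub-G1 fraction gave apoptosis; S- and G2/M-phase fractions gave proliferation. Mean ± SEM of 4 experiments. t-tests were corrected with the Holm-Sidak method.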
# Gαi/q(R54K) [2] = test: Attenuation of cannabinoid receptor-evoked inhibition of forskolin-induced cAMP; format: cell-based; settings: Neuro2A
# Gαq(Q209L) / Gβγ = biological target: T3, Gαq(Q209L) / Gβγ (Mus musculus, UniProt P21279, Q209L); test: Co-purification of endogenous Gβγ with affinity-tagged constitutively active Gαq; format: cell-based; settings: FR 1 μM, 24 hours; n=3
# T3 sequence (P21279 1-359 Q209L): T2 sequence (P21279 1-359) with Q209L
# In short: as §2
# Gα13(Q226L) = biological target: T4, Gα13(Q226L) (Homo sapiens, UniProt Q14344, Q226L); test: SRE; format: cell-based; settings: SRE(L) reporter
# T4 sequence (Q14344 1-377 Q226L): T1 sequence (Q14344 1-377 Q226L)
# In short: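 SRE(L) promoter-driven firefly luciferase transcriptional reporter activated by constitutively active Gα13. Firefly signal was normalized to co-transfected Renilla luciferase expressed from a constitutive promoter.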
# wild type Gα13 / Gβ1γ2 = wild type Gα13 / Gβ1γ2 (Homo sapiens, UniProt Q14344); test: Split-luciferase complementation between Gβ1γ2 and wild type Gα13; format: cell-based
# Chain of wild type Gα13 / Gβ1γ2 (P59768 2-68): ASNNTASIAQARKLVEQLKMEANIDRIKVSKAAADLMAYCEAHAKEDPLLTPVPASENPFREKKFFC
# Chain of wild type Gα13 / Gβ1γ2 (P62873 whole entry, further chain): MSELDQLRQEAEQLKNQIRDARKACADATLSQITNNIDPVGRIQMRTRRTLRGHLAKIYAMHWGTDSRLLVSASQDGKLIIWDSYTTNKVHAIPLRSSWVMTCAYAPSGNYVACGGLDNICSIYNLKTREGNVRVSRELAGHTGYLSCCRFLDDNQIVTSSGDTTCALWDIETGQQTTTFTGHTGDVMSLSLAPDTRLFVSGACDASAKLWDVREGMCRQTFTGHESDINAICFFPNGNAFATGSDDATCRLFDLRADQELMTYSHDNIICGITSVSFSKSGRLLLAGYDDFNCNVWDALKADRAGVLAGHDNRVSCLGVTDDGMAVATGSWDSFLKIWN
# Chain of wild type Gα13 / Gβ1γ2 (Q14344 whole entry): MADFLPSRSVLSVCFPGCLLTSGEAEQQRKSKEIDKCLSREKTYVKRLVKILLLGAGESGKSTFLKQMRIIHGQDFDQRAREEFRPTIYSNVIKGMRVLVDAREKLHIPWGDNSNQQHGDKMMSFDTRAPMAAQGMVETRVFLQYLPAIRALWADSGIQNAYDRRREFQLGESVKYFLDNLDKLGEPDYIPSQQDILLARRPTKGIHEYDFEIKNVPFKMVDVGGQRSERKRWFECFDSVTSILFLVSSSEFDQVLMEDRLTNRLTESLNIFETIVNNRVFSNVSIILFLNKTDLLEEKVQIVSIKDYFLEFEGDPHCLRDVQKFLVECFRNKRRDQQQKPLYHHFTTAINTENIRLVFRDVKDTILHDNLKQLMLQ
# In short: as §1
# Mel202 cells [3] = test: Melanocytic pigmentation of Mel202 cells; format: cell-based, human; settings: Mel202, 3 days, vs vehicle
# In short: (§4)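 Cells were treated with test compound for 3 days, then pelleted and examined macroscopically for pigmentation against vehicle (DMSO). Representative images are from one of 3 experiments, each in triplicate.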
# OCM-1A cells [4] = test: Cell viability/proliferation; format: cell-based, human; settings: even at 10 μM
# In short: (§5)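 Water-soluble tetrazolium salt (WST-8) viability assay run per the maker's protocol. Cells were grown in RPMI 1640 with 10% FBS and antibiotics at 37 °C, 5% CO2. Fold-change in viability over time was followed at increasing test compound concentrations, and EC50 was taken from concentration-response data. Mean ± SEM of 4 experiments, each in triplicate.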
# 92.1 cells [5] = test: IP1 abundance; format: cell-based, human; settings: 92.1, Gαq(Q209L)-driven
# In short: (§6)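 Homogeneous IP1 immunoassay (IP-One kit). Seeding was 10,000 Mel202, 20,000 92.1 or 20,000 OCM-1A cells per well. After overnight culture, cells got test compound or DMSO and were incubated until the next day. Stimulation buffer was added for 1 h, then IP1-d2 and anti-IP1 cryptate for 60 min at room temperature. IP1 was read from kit standard curves. Mean ± SEM of 4 experiments, each in triplicate.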
# OCM-1A cells [6] = test: IP1 abundance; format: cell-based, human; settings: BRAF(V600E)-driven
# In short: as §6
# Mel202 cells [7] = test: Flow cytometry of DNA content; format: cell-based, human; settings: Mel202, 3 days
# In short: as §3
# 92.1 cells [8] = test: Melanocytic pigmentation of 92.1 cells; format: cell-based, human; settings: 92.1, 3 days, vs vehicle
# In short: as §4
# Mel202 cells [9] = test: Cell viability/proliferation; format: cell-based, human; settings: read-out: EC50, inhibition of proliferation (viability)
# In short: as §5
# 92.1 cells [10] = test: Immunofluorescence staining of melanocytic markers in 92.1 cells; format: cell-based, human
# In short: (§7)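 Immunofluorescence for TYR, DCT and PMEL. An equal volume of 2× fixative (PBS, 4% paraformaldehyde, 0.4% glutaraldehyde) was added to cells in growth medium for 15 min at 37 °C. Cells were permeabilized with 0.1% Triton X-100 for 5 min, blocked with 2% fish gelatin, and labelled with Alexa Fluor secondaries. The proportion of marker-positive cells was compared with Fisher's exact test. Representative of 3 experiments.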
# OCM-1A cells [11] = test: Flow cytometry of DNA content; format: cell-based, human; settings: 3 days
# In short: as §3
# 92.1 cells [12] = test: Cell viability/proliferation; format: cell-based, human; settings: read-out: EC50, inhibition of proliferation (viability)
# In short: as §5
# Mel202 cells [13] = test: IP1 abundance; format: cell-based, human; settings: Mel202, Gαq(Q209L)-driven
# In short: as §6
# 92.1 cells [14] = test: RNA-Seq gene expression in FR-treated 92.1 cells; format: cell-based, human; settings: 92.1, 100 nM FR
# Gα13(Q226L) / Gβ1γ2 = biological target: T5, Gα13(Q226L) / Gβ1γ2 (Homo sapiens, UniProt Q14344, Q226L); test: Split-luciferase complementation between Gβ1γ2 and constitutively active Gα13; format: cell-based
# T5 sequence (Q14344 1-377 Q226L): T1 sequence (Q14344 1-377 Q226L)
# In short: as §1
# OCM-1A cells [15] = test: Quantitative RT-PCR of PRC2-regulated genes in OCM-1A cells; format: cell-based, human; settings: qRT-PCR
# OCM-1A cells [16] = test: Morphology; format: cell-based, human; settings: 3 days
# In short: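 Cells were treated with test compound for 3 days and imaged by phase contrast on an inverted microscope with a 10× objective. Representative fields are from one of 3 experiments.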
# Gαi/q = test: Attenuation of cannabinoid receptor-evoked inhibition of forskolin-induced cAMP; format: cell-based; settings: read-out: IC50, attenuation of Gαi/q-mediated inhibition of forskolin-induced cAMP accumulation; Neuro2A, cannabinoid type 1 receptors, WIN 55,212-2
# Mel202 cells [17] = test: Immunofluorescence staining of melanocytic markers in Mel202 cells; format: cell-based, human
# In short: as §7
# Gαi/q(R54K) [18] = biological target: Gαi/q(R54K) (Homo sapiens, UniProt P63096, H188P/K180P/T187Y/V185I/V50I/V72L/Y69F); test: Nucleotide exchange; format: biochemical; settings: in vitro
# Chain of Gαi/q(R54K) (Homo sapiens, UniProt P63096, H188P/K180P/T187Y/V185I/V50I/V72L/Y69F) (P63096 whole entry V50I/Y69F/V72L/K180P/V185I/T187Y/H188P): as the sequence (P63096 whole entry V50I/K54R/Y69F/V72L/K180P/V185I/T187Y/H188P/Q204L) above, with R54K, L204Q counted along it
# Gαq(Q209L) = biological target: T6, Gαq(Q209L) (Mus musculus, UniProt P21279, Q209L); test: SRE; format: cell-based; settings: read-out: IC50, inhibition of transcriptional reporter driven by constitutively active Gαq; SRE(L) reporter
# T6 sequence (P21279 1-359 Q209L): T2 sequence (P21279 1-359) with Q209L
# In short: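 Firefly luciferase signal from the Gα-driven transcriptional reporter was normalized to co-transfected Renilla luciferase from a constitutive promoter.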
structure (smiles),measurement,setting,value
"C=C1C(=O)N[C@@H](C)C(=O)N(C)[C@@H](C)C(=O)N[C@@H]([C@H](OC(=O)[C@@H](NC(=O)CC)[C@H](O)C(C)C)C(C)C)C(=O)N(C)[C@@H]([C@@H](C)OC)C(=O)O[C@H](C(C)C)[C@H](NC(C)=O)C(=O)O[C@H](Cc2ccccc2)C(=O)N1C [FR, FR900359] (Ac-[X1][dPhLac][NMeDha]A[NMeA][X1](Leu(3R-OH,Nα-propionyl))[NMeT](Me); ester 1-C)",Correction of GTP hydrolysis defect of Gαi/q(Q204L),Gαi/q(Q204L),not corrected
same,Effect on interaction between constitutively active Gα13 and RGS domain of LARG,Gα13(Q226L) / LARG-RGS,lack of effect
same,Increase of association between Gβγ and affinity-tagged wild type Gαq (co-purification),wild type Gαq / Gβγ,19 fold
same,Apoptosis (increased fraction of sub-G1/G0 cells),92.1 cells [1],induced
same,Cell cycle inhibition (decreased fraction of S- or G2/M-phase cells),92.1 cells [1],induced
same,Fold less potent toward Gαi/q(R54K) than Gαi/q (cAMP signaling in cells),Gαi/q(R54K) [2],~ 30 fold
same,IC50,"Gαi/q(R54K) [2]; read-out: IC50, attenuation of Gαi/q(R54K)-mediated inhibition of forskolin-induced cAMP accumulation, cannabinoid type 1 receptors, WIN 55,212-2",~800 nM
same,Increase of association between Gβγ and affinity-tagged constitutively active Gαq (co-purification),Gαq(Q209L) / Gβγ,9 fold
same,Effect on transcriptional reporter driven by constitutively active Gα13,Gα13(Q226L),no effect
same,Effect on interaction between wild type Gα13 and Gβ1γ2,wild type Gα13 / Gβ1γ2,lack of effect
same,Melanocytic pigmentation,Mel202 cells [3],increased
same,Effect on proliferation,OCM-1A cells [4],no effect
same,Reduction of IP1 abundance,92.1 cells [5],> 50 fold
same,Reduction of IP1 abundance,OCM-1A cells [6],~ 2 fold
same,Apoptosis (increased fraction of sub-G1/G0 cells),Mel202 cells [7],induced
same,Cell cycle inhibition (decreased fraction of S- or G2/M-phase cells),Mel202 cells [7],induced
same,Melanocytic pigmentation,92.1 cells [8],increased
same,EC50,Mel202 cells [9],6 nM
same,Increase in proportion of DCT-positive cells,92.1 cells [10],3.5 fold
same,Increase in proportion of PMEL-positive cells,92.1 cells [10],6.8 fold
same,Effect on cell cycle and apoptosis,OCM-1A cells [11],no effect
same,EC50,92.1 cells [12],2 nM
same,Reduction of IP1 abundance,Mel202 cells [13],> 50 fold
same,Decrease in expression of BBC3/PUMA,92.1 cells [14],3.5 fold
same,Decrease in expression of PMAIP1/NOXA,92.1 cells [14],2.5 fold
same,Decrease in expression of p21CIP1 (CDKN1A),92.1 cells [14],3.0 fold
same,Effect on interaction between constitutively active Gα13(Q226L) and Gβ1γ2,Gα13(Q226L) / Gβ1γ2,lack of effect
same,Expression of PRC2-regulated genes,OCM-1A cells [15],unaffected
same,Morphological changes,OCM-1A cells [16],no effect
same,IC50,Gαi/q,25 nM
same,Increase in proportion of DCT-positive cells,Mel202 cells [17],1.6 fold
same,Increase in proportion of PMEL-positive cells,Mel202 cells [17],3.9 fold
same,Increase in proportion of TYR-positive cells,Mel202 cells [17],1.8 fold
same,Fold less potent toward Gαi/q(R54K) than Gαi/q (nucleotide exchange),Gαi/q(R54K) [18],> 10 fold
same,IC50,Gαq(Q209L),1 nM
